ChEMBL document CHEMBL3259640 (J Med Chem, 2014)
Active and inactive are the calls of the source. The calls are words filed in the database; no cut-off is given here.

Tests used:
K562 [1] = assay: Antiproliferative activity against human K562 cells assessed as cell viability after 96 hrs by CellTiter96 assay; assay type: functional, cell-based; conditions: K562, 96 h
[2] = AUC in Sprague-Dawley rat at 2 mg/kg, iv compound formulated with 5% DMSO, 10% cremophor and 85% water by LC-MS/MS analysis; assay type: ADME, organism-based; set-up: dose 2 mg/kg, route intravenous; conditions: plasma
[3] = Volume of distribution in Sprague-Dawley rat at 2 mg/kg, iv compound formulated with 5% DMSO, 10% cremophor and 85% water by LC-MS/MS analysis; assay type: ADME, organism-based; set-up: dose 2 mg/kg, route intravenous; conditions: in vivo
Method in brief: (§1)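 Male Sprague–Dawley rats, n = 3. Blood drawn by preimplanted catheter over 24 h; plasma separated at 4 °C and deproteinated with acetonitrile. Drug measured by LC–MS/MS; parameters obtained by noncompartmental analysis.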

[4] = Clearance in Sprague-Dawley rat at 2 mg/kg, iv compound formulated with 5% DMSO, 10% cremophor and 85% water by LC-MS/MS analysis; assay type: ADME, organism-based; set-up: dose 2 mg/kg, route intravenous; conditions: in vivo
[5] = Oral bioavailability in Sprague-Dawley rat at 20 mg/kg compound formulated with 1% methylcellulose in water by LC-MS/MS analysis; assay type: ADME, organism-based; conditions: in vivo; method in brief: as §1
[6] = Oral bioavailability in Sprague-Dawley rat at 20 mg/kg compound formulated with 5% DMSO, 10% cremophor and 85% water by LC-MS/MS analysis; assay type: ADME, organism-based; conditions: in vivo
MDA-MB-231 = assay: Antitumor activity against human MDA-MB-231 cells xenografted in BALB/c nu/nu mouse assessed as tumor volume at 20 mg/kg, iv qd for 28 days relative to control; assay type: functional
Method in brief: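 Female BALB/c nu/nu mice, 5–8 weeks old, implanted subcutaneously in the right flank with 1 × 10⁷ MDA-MB-231 cells in matrigel. Dosing began at about 100 mm³ mean tumour volume; 5 mice/group. Arms: vehicle (5% DMSO, 10% Cremophor in water) IV once daily, 20 mg/kg IV once daily, or 150 mg/kg PO twice daily, for 28 days. Caliper volumes and body weight every 2 days; T/C on day 28.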

Mus musculus = assay: Toxicity in BALB/c nu/nu mouse xenografted with human MDA-MB-231 cells assessed as body weight loss at 20 mg/kg, iv qd for 28 days; assay type: organism-based; set-up: dose 20 mg/kg, route intravenous; conditions: in vivo, 672 h
Method in brief: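 Female BALB/c nu/nu mice, 5–8 weeks old, implanted subcutaneously in the right flank with 1 × 10⁷ MDA-MB-231 cells in matrigel. Treatment began at about 100 mm³ tumor volume; 5 mice per group. Dosing for 28 days: IV 20 mg/kg once daily or PO 150 mg/kg twice daily, in 5% DMSO/10% Cremophor in H₂O; vehicle controls included. Body weight and tumor size (caliper) recorded every 2 days.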

MDA-MB-468 [7] = assay: Induction of mitotic abnormalities in human MDA-MB-468 cells assessed as proportion of cells displaying multipolar spindles at 100 nM after 48 hrs by immunofluorescent staining based microscopy (reference value: […]); assay type: functional
MDA-MB-468 [8] = assay: Induction of mitotic abnormalities in human MDA-MB-468 cells assessed as proportion of cells displaying chromosomal misalignment at 10 nM after 48 hrs by immunofluorescent staining based microscopy (reference value: 21.4%); assay type: functional
HeLa [9] = assay: Induction of apoptosis in human HeLa cells assessed as increase in cleaved caspase-3 level at 1 uM after 24 to 48 hrs by western blot analysis; assay type: functional, cell-based
Method in brief: (§2)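 HeLa cells given 1.0 μM compound, DMSO, or paclitaxel 100 nM for 24 and 48 h. Lysates made in SDS sample buffer, run on SDS-PAGE and transferred to PVDF. Blots probed for cleaved caspase-3, cleaved PARP, Bcl-2, Mcl-1 and XIAP, with actin as loading control, and detected by HRP-linked ECL.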

HeLa [10] = assay: Induction of apoptosis in human HeLa cells assessed as increase in cleaved PARP level at 1 uM after 24 to 48 hrs by western blot analysis; assay type: functional, cell-based; method in brief: as §2
K562 [11] = assay: Growth inhibition of human K562 cells; assay type: functional
COLO 205 = assay: Growth inhibition of human COLO205 cells; assay type: functional
MDA-MB-468 [12] = assay: Growth inhibition of human MDA-MB-468 cells; assay type: functional
T47D = assay: Growth inhibition of human T47D cells; assay type: functional
HepG2 = assay: Growth inhibition of human HepG2 cells; assay type: functional
[13] = Growth inhibition of human RPTEC cells; assay type: cell-based
[14] = target: Serine/threonine-protein kinase Nek2 (Homo sapiens, UniProt P51955); assay: Inhibition of Nek2 (unknown origin)
Sequence of Serine/threonine-protein kinase Nek2 (P51955 whole entry): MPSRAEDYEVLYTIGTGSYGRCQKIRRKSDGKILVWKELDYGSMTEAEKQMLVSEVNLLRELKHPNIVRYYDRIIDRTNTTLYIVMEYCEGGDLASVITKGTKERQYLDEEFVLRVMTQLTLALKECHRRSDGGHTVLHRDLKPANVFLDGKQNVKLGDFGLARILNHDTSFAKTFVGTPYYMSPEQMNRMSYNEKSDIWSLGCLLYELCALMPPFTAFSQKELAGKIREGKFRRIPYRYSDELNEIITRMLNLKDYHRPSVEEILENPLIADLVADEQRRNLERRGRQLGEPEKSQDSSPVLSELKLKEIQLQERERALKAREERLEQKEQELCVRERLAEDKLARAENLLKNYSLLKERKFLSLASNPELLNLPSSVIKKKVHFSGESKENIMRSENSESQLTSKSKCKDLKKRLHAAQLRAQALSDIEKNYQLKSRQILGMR

[15] = target: Serine/threonine-protein kinase Chk2 (Homo sapiens, UniProt O96017); assay: Inhibition of CHK2 (unknown origin) assessed as [33P] incorporation in substrate by TopCount microplate scintillation counting analysis
Sequence of Serine/threonine-protein kinase Chk2 (O96017 whole entry): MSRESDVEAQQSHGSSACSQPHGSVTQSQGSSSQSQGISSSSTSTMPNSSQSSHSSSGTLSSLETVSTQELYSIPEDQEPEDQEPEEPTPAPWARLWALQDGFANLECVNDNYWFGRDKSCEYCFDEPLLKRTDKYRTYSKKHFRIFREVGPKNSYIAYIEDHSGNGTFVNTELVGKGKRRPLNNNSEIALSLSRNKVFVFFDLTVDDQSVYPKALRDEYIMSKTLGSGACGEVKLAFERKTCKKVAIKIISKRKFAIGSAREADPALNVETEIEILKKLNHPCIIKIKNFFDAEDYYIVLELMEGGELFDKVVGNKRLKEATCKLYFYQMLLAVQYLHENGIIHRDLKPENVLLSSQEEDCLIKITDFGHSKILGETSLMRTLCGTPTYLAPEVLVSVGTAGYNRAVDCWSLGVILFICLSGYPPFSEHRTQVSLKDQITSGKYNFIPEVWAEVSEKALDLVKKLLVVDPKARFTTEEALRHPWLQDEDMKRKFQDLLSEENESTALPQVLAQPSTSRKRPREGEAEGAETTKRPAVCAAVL

[16] = target: Serine/threonine-protein kinase Chk1 (Homo sapiens, UniProt O14757); assay: Inhibition of CHK1 (unknown origin) assessed as [33P] incorporation in substrate by TopCount microplate scintillation counting analysis
Sequence of Serine/threonine-protein kinase Chk1 (O14757 whole entry): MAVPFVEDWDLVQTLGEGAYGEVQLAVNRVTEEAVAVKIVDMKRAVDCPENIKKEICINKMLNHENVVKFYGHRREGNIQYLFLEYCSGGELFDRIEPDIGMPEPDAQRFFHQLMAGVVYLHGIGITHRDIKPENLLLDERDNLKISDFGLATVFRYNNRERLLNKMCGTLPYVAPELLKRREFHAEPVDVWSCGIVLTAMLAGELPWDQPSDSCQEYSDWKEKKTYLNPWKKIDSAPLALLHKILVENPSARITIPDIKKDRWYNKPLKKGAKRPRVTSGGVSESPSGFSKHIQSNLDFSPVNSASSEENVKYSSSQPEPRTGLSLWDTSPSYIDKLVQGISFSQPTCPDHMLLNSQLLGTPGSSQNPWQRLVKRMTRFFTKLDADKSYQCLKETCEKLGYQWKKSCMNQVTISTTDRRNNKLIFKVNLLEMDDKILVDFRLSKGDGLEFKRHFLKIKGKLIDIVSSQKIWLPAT

[17] = target: Vascular endothelial growth factor receptor 2 (Homo sapiens, UniProt P35968); assay: Inhibition of VEGFR2 (unknown origin) assessed as [33P] incorporation in substrate by TopCount microplate scintillation counting analysis
Sequence of Vascular endothelial growth factor receptor 2 (P35968 whole entry): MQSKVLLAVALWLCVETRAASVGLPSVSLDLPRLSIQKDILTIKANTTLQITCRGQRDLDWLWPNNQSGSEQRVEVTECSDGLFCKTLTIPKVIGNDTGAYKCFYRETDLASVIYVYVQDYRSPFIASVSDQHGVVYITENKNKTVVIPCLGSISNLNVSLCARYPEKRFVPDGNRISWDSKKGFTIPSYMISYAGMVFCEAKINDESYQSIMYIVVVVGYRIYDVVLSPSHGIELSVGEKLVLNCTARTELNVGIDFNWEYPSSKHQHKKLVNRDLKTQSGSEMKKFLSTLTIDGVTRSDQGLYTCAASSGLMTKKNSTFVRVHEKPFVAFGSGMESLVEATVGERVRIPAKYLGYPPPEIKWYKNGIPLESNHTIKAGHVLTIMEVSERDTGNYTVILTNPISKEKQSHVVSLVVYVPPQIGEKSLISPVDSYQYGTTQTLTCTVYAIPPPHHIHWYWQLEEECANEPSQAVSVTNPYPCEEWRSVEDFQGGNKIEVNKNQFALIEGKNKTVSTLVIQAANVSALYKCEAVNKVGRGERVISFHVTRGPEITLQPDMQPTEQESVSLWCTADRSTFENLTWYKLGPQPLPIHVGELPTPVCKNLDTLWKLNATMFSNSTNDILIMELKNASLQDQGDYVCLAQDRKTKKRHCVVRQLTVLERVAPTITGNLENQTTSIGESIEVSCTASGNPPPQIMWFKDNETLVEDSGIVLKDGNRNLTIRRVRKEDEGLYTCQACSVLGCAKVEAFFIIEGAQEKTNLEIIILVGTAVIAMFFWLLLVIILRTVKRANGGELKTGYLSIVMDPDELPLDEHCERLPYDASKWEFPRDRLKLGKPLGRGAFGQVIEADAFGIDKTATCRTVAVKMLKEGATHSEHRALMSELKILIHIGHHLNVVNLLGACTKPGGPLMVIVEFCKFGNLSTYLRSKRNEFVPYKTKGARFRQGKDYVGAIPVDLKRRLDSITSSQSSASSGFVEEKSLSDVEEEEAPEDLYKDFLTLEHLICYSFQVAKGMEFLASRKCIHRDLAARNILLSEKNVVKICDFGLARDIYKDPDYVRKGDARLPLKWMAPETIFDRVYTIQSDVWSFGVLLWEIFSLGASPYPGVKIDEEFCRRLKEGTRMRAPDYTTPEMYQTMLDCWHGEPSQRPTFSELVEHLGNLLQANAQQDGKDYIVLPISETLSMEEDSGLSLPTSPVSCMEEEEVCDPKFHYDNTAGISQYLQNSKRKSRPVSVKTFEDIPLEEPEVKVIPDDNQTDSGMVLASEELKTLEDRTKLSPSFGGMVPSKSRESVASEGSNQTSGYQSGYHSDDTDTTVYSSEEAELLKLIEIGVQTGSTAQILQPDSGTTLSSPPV

[18] = target: RAF proto-oncogene serine/threonine-protein kinase (Homo sapiens, UniProt P04049); assay: Inhibition of C-Raf (unknown origin) assessed as [33P] incorporation in substrate by TopCount microplate scintillation counting analysis
Sequence of RAF proto-oncogene serine/threonine-protein kinase (P04049 whole entry): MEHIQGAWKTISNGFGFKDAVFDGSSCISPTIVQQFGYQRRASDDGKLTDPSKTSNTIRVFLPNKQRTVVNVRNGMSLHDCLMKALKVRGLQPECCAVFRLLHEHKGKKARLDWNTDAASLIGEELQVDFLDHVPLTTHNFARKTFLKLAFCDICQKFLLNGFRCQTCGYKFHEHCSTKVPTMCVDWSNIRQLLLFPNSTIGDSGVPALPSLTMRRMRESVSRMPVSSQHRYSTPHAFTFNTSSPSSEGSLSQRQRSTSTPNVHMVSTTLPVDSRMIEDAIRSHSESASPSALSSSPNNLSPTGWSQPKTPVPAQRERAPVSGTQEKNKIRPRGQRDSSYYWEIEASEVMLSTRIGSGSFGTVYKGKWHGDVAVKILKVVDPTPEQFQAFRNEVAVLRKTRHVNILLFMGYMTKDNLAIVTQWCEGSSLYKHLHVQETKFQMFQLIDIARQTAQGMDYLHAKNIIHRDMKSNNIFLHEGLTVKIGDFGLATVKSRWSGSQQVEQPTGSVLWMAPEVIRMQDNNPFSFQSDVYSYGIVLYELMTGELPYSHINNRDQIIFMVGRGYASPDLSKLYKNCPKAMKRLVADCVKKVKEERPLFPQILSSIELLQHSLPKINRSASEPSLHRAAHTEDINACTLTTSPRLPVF

[19] = target: Voltage-gated inwardly rectifying potassium channel KCNH2 (Homo sapiens, UniProt Q12809); assay: Displacement of [3H]astemizole from human ERG after 60 mins by competitive binding assay
Sequence of Voltage-gated inwardly rectifying potassium channel KCNH2 (Q12809 whole entry): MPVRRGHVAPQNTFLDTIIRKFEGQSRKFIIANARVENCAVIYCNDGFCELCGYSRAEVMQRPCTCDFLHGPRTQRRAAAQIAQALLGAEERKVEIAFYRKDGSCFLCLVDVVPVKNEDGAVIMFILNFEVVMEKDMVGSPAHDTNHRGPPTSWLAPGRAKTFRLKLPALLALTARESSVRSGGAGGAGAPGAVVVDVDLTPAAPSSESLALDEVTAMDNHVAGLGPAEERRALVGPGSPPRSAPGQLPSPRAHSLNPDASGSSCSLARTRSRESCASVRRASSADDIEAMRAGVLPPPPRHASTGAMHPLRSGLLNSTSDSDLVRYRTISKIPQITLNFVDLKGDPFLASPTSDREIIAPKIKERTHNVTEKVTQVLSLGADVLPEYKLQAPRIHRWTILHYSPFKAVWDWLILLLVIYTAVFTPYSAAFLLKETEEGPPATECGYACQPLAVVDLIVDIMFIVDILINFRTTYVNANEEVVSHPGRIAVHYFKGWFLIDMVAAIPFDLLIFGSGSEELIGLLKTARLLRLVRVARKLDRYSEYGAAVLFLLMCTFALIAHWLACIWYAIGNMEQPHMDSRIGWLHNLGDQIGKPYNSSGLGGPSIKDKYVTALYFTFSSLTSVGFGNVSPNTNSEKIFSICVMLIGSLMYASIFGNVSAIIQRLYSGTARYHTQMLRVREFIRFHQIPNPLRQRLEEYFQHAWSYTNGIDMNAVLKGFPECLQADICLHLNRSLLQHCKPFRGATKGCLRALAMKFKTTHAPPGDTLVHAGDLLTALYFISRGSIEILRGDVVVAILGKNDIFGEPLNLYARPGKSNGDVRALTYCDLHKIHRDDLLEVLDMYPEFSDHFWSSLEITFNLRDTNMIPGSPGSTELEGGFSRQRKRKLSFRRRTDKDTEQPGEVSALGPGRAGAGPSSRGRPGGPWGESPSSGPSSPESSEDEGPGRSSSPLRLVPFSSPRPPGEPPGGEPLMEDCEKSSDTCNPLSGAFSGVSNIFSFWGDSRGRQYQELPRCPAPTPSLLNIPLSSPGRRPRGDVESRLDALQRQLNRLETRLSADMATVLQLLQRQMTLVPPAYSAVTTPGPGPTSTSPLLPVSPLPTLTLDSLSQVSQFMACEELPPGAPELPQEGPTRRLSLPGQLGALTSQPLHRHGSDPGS

SMILES: COc1ccc(Oc2cc(C)c(-c3csc(NC(=O)c4ccnc(F)c4)n3)c(C)c2)cc1
- IC50 (K562 [1]): 16.3 nM
- AUC [2]: 64.9 µM·h
- Vd [3]: 0.948 L/kg
- clearance [4]: 1.22 mL/min/kg
- bioavailability [5]: 4.6%
- bioavailability [6]: 22.7%
- T/C (MDA-MB-231): 32%
- Activity (Mus musculus): < 5%
- Activity (MDA-MB-468 [7]): 29.1%
- Activity (MDA-MB-468 [8]): 23.9%
- Activity (HeLa [9]): Active
- Activity (HeLa [10]): Active
- GI50 (K562 [11]): 56.2 nM
- GI50 (COLO 205): 35.4 nM
- GI50 (MDA-MB-468 [12]): 29.6 nM
- GI50 (T47D): 377 nM
- GI50 (HepG2): 191 nM
- GI50 [13]: > 9 µM
- IC50 [14]: > 10 µM
- IC50 [15]: > 10 µM
- IC50 [16]: > 10 µM
- IC50 [17]: > 10 µM
- IC50 [18]: > 10 µM
- IC50 [19]: > 10 µM
